Each block holds one molecule with its values, some of them ahead of it.
How the values were obtained:
[1] = biological target: Proto-oncogene tyrosine-protein kinase Src (Homo sapiens, UniProt P12931); test: Inhibition of recombinant Src by TR-FRET assay
Method in brief: (§1)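 Recombinant tyrosine kinase incubated with test compound and substrate peptide/ATP for 90 min at 30 °C; enzyme amount, ATP level, substrate and cation vary by kinase. Reaction stopped, then TR-FRET reagent with europium-labelled anti-phospho-substrate antibody added for 5 min at room temperature; substrate phosphorylation read as time-resolved fluorescence.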

[2] = biological target: Vascular endothelial growth factor receptor 2 (Homo sapiens, UniProt P35968); test: Inhibition of recombinant KDR by TR-FRET assay; method in brief: as §1
[3] = biological target: Hepatocyte growth factor receptor (Homo sapiens, UniProt P08581); test: Inhibition of recombinant c-Met by TR-FRET assay
Aurora kinase A = biological target: T1, Aurora kinase A (Homo sapiens, UniProt O14965); test: Inhibition of recombinant Aurora A by IMAP assay
T1 sequence (O14965 whole entry): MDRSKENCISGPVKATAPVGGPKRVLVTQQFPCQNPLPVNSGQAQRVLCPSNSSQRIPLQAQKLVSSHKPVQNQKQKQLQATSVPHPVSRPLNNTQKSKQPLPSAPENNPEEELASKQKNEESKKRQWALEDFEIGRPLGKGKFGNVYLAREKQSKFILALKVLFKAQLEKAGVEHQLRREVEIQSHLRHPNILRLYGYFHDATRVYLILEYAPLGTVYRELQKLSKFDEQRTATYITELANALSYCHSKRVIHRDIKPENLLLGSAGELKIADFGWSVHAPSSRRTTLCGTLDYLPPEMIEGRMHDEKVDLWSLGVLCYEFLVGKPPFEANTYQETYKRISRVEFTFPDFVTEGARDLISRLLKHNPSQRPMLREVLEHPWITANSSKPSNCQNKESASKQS
Method in brief: (§2)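 Recombinant enzyme mixed with test compound and substrate peptide/ATP solution, incubated 90 min at 30 °C; enzyme quantity, ATP, substrate and cation set per kinase. IMAP reagent then added for 5 min at room temperature, and peptide phosphorylation quantified by fluorescence polarization.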

[4] = biological target: RAC-alpha serine/threonine-protein kinase (Homo sapiens, UniProt P31749); test: Inhibition of recombinant AKT1 by IMAP assay; method in brief: as §2
Ephrin type-A receptor 2 = Ephrin type-A receptor 2 (Homo sapiens, UniProt P29317); test: Inhibition of recombinant EphA2 by TR-FRET assay; method in brief: as §1
[5] = biological target: Leukocyte tyrosine kinase receptor (Homo sapiens, UniProt P29376); test: Inhibition of recombinant LTK by TR-FRET assay; method in brief: as §1
[6] = biological target: Cyclin-dependent kinase 1 (Homo sapiens, UniProt P06493); test: Inhibition of recombinant CDK1 by IMAP assay; method in brief: as §2
[7] = biological target: Tyrosine-protein kinase Yes (Homo sapiens, UniProt P07947); test: Inhibition of recombinant YES by TR-FRET assay; method in brief: as §1
[8] = biological target: Insulin-like growth factor 1 receptor (Homo sapiens, UniProt P08069); test: Inhibition of recombinant IGF1R by TR-FRET assay; method in brief: as §1
[9] = biological target: Mast/stem cell growth factor receptor Kit (Homo sapiens, UniProt P10721); test: Inhibition of recombinant Kit by TR-FRET assay; method in brief: as §1
[10] = biological target: Fibroblast growth factor receptor 2 (Homo sapiens, UniProt P21802); test: Inhibition of recombinant FGFR2 by TR-FRET assay; method in brief: as §1
[11] = biological target: Protein-tyrosine kinase 6 (Homo sapiens, UniProt Q13882); test: Inhibition of recombinant BRK by TR-FRET assay; method in brief: as §1
[12] = biological target: Tyrosine-protein kinase ABL1 (Homo sapiens, UniProt P00519); test: Inhibition of recombinant Abl by TR-FRET assay; method in brief: as §1
[13] = biological target: T2, Tyrosine-protein kinase receptor UFO (Homo sapiens, UniProt P30530); test: Inhibition of recombinant AXL by TR-FRET assay; method in brief: as §1
T2 sequence (P30530 whole entry): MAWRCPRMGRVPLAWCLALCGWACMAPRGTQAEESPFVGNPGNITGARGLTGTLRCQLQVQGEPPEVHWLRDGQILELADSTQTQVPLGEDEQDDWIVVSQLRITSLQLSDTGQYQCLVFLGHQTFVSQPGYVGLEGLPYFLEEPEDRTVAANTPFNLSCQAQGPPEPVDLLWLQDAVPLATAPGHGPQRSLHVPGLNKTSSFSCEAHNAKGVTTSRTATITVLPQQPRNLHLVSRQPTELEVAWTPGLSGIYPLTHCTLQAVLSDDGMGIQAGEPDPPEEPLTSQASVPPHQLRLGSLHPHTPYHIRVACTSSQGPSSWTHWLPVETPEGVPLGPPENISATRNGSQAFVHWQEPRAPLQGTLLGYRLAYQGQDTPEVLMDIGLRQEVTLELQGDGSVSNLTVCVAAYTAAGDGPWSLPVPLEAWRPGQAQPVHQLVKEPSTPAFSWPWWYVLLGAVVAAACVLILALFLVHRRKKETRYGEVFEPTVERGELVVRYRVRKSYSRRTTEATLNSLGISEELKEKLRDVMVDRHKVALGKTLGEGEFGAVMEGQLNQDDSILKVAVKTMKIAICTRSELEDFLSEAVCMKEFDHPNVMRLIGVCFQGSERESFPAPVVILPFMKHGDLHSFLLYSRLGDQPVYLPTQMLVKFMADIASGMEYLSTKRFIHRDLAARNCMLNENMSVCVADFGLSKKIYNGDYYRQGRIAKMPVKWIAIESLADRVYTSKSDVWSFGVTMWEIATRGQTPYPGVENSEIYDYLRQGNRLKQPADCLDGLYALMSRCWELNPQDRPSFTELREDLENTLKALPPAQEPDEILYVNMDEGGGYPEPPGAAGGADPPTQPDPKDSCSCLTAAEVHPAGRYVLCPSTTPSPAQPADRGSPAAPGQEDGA

[14] = Inhibition of recombinant PDGFR by TR-FRET assay; method in brief: as §1
[15] = biological target: Cyclin-dependent kinase 2 (Homo sapiens, UniProt P24941); test: Inhibition of recombinant CDK2 by IMAP assay; method in brief: as §2
[16] = biological target: T3, Protein kinase C beta type (Homo sapiens, UniProt P05771); test: Inhibition of recombinant PKCbeta2 by IMAP assay; method in brief: as §2
[17] = biological target: Macrophage-stimulating protein receptor (Homo sapiens, UniProt Q04912); test: Inhibition of recombinant RON by TR-FRET assay; method in brief: as §1
[18] = Inhibition of recombinant PKA by IMAP assay; method in brief: as §2
[19] = biological target: Tyrosine-protein kinase Fyn (Homo sapiens, UniProt P06241); test: Inhibition of recombinant Fyn by TR-FRET assay; method in brief: as §1
[20] = biological target: T3, Protein kinase C beta type; test: Inhibition of recombinant PKCbeta1 by IMAP assay; method in brief: as §2
[21] = biological target: Tyrosine-protein kinase Lck (Homo sapiens, UniProt P06239); test: Inhibition of recombinant LCK by TR-FRET assay
[22] = biological target: T4, Receptor-type tyrosine-protein kinase FLT3 (Homo sapiens, UniProt P36888); test: Inhibition of recombinant Flt3 by TR-FRET assay; method in brief: as §1
T4 sequence (P36888 whole entry): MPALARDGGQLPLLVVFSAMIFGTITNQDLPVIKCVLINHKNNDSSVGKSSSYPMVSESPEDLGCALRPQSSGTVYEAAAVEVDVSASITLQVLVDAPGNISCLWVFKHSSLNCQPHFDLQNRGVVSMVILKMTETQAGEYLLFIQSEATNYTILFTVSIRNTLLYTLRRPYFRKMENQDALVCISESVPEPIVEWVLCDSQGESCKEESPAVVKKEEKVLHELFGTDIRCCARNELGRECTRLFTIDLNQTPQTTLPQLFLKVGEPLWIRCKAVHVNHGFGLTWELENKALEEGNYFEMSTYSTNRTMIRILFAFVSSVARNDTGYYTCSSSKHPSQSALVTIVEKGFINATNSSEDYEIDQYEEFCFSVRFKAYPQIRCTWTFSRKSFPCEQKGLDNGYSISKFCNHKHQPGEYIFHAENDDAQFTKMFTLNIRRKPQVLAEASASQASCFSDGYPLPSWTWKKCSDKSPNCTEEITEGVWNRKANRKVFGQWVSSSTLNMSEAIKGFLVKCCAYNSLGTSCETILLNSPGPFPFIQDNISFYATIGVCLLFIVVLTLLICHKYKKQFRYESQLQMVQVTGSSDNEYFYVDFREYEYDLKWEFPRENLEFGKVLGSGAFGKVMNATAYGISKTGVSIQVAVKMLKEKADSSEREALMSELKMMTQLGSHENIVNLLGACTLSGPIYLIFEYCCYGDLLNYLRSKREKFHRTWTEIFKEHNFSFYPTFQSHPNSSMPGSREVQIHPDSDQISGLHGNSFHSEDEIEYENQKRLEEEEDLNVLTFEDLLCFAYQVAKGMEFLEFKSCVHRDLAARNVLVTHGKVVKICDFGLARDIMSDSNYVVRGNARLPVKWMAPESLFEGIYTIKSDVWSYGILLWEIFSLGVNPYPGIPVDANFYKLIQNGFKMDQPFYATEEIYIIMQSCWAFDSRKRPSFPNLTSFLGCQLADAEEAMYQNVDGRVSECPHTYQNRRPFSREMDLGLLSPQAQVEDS

[23] = biological target: Protein kinase C alpha type (Homo sapiens, UniProt P17252); test: Inhibition of recombinant PKCalpha by IMAP assay; method in brief: as §2
[24] = Solubility in fasted state simulated intestinal fluid; type: physicochemical
Insulin receptor = Insulin receptor (Homo sapiens, UniProt P06213); test: Inhibition of recombinant InsR by TR-FRET assay
MKN-45 = test: Cytotoxicity against human MKN45 cells after 96 hrs by WST8 assay; type: functional, cell-based; conditions: MKN-45, 96 h
Method in brief: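 Tumour cells exposed to a range of compound concentrations for 96 h; cytotoxicity read with WST-8 cell counting kit.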

T3 sequence (P05771 whole entry): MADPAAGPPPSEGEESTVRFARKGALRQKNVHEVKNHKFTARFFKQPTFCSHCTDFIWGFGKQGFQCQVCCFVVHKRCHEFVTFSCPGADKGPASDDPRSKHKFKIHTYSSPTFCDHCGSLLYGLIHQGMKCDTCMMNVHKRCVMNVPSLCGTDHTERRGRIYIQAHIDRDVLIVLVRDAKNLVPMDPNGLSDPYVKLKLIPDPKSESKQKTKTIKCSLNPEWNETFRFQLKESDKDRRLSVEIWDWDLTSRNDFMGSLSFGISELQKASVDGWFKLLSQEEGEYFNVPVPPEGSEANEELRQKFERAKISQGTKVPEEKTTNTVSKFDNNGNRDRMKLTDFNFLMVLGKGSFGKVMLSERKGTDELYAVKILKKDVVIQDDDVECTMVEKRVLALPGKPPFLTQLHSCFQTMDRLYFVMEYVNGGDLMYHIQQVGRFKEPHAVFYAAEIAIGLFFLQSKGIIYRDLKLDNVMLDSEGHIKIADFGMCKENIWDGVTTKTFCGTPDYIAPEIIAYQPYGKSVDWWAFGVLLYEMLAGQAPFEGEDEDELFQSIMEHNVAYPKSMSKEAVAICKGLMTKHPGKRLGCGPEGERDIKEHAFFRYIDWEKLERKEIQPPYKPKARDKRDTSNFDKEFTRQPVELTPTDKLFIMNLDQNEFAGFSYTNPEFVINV
Vascular endothelial growth factor receptor 2, sequence (P35968 whole entry): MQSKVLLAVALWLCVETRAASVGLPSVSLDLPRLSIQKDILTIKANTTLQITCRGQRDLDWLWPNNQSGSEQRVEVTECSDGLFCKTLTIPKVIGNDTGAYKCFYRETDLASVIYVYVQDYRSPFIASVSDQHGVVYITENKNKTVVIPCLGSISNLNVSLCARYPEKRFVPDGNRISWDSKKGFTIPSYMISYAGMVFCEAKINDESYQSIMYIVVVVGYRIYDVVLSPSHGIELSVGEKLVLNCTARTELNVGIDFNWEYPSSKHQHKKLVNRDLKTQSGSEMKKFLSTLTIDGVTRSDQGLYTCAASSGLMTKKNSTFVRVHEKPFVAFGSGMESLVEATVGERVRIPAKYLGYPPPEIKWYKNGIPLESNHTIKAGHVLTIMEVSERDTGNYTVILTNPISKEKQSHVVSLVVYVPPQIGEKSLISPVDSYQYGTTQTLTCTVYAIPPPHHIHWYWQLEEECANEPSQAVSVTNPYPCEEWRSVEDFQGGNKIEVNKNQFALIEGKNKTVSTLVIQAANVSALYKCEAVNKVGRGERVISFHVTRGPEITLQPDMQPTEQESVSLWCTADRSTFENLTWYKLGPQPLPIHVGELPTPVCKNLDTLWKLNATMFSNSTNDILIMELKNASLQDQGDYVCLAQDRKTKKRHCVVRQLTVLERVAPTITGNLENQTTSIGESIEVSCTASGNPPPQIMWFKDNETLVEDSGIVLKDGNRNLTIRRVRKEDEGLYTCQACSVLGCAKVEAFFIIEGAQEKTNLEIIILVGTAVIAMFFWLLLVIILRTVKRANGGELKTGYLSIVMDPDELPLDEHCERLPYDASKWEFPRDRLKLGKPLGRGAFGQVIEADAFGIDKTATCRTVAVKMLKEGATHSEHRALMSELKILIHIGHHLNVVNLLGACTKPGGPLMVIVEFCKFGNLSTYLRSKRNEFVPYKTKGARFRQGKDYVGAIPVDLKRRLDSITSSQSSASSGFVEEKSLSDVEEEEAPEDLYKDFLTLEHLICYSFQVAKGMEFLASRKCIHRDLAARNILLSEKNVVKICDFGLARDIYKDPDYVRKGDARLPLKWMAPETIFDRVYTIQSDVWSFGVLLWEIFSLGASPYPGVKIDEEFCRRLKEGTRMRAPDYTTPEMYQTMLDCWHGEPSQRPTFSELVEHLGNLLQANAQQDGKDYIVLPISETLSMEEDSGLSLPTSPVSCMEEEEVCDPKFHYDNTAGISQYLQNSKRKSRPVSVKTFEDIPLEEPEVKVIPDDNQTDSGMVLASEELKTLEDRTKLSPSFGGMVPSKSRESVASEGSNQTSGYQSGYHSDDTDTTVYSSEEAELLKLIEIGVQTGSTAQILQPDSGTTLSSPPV
Proto-oncogene tyrosine-protein kinase Src, sequence (P12931 2-536 limits assumed): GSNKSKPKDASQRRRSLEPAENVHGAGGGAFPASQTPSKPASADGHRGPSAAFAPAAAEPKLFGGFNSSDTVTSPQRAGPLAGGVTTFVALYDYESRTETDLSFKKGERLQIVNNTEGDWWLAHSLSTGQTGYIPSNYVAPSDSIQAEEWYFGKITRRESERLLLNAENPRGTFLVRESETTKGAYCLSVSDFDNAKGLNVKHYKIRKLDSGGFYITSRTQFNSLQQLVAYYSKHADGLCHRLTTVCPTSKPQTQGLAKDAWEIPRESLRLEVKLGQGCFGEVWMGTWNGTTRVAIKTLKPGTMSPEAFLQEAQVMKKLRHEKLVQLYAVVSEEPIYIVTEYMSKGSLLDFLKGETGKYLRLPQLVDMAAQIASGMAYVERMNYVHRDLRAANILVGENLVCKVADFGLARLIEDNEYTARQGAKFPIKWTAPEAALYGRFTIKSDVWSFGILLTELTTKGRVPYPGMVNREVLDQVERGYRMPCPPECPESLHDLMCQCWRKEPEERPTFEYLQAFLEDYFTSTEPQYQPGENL
Hepatocyte growth factor receptor, sequence (P08581 whole entry): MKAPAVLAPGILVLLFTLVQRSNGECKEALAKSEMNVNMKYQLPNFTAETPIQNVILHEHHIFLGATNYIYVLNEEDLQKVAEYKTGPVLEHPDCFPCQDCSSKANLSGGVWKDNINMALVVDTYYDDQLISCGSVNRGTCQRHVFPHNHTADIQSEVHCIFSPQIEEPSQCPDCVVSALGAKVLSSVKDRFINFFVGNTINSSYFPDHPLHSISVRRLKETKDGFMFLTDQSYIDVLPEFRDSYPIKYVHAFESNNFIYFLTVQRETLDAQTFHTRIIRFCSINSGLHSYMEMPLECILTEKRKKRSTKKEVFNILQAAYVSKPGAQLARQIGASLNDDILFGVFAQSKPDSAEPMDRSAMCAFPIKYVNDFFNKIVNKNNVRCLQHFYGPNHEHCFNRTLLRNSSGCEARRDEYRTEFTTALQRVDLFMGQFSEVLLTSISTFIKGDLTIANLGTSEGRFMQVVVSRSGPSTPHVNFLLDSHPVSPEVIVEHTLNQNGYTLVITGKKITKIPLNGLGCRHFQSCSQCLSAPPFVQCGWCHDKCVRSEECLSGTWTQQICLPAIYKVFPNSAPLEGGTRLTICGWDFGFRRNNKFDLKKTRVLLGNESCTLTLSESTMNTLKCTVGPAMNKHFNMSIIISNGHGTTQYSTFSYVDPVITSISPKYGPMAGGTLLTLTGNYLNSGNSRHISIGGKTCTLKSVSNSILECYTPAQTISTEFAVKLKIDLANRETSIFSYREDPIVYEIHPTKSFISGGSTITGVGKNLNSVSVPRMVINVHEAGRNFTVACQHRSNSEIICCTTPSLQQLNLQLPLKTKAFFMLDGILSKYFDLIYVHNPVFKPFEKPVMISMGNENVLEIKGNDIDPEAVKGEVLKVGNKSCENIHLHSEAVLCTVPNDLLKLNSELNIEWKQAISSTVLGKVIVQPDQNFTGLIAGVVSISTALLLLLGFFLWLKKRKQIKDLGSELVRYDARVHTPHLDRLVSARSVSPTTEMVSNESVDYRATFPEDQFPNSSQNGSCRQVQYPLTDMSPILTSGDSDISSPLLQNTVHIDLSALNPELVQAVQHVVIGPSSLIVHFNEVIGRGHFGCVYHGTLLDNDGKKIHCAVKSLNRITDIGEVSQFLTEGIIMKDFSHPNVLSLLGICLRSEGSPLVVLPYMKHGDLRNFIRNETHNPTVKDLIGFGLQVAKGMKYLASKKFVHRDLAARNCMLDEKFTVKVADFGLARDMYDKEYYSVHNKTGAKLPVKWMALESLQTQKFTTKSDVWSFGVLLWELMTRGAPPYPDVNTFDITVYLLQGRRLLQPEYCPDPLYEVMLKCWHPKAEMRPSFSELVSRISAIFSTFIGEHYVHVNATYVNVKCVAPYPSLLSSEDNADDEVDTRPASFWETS
Mast/stem cell growth factor receptor Kit, sequence (P10721 whole entry): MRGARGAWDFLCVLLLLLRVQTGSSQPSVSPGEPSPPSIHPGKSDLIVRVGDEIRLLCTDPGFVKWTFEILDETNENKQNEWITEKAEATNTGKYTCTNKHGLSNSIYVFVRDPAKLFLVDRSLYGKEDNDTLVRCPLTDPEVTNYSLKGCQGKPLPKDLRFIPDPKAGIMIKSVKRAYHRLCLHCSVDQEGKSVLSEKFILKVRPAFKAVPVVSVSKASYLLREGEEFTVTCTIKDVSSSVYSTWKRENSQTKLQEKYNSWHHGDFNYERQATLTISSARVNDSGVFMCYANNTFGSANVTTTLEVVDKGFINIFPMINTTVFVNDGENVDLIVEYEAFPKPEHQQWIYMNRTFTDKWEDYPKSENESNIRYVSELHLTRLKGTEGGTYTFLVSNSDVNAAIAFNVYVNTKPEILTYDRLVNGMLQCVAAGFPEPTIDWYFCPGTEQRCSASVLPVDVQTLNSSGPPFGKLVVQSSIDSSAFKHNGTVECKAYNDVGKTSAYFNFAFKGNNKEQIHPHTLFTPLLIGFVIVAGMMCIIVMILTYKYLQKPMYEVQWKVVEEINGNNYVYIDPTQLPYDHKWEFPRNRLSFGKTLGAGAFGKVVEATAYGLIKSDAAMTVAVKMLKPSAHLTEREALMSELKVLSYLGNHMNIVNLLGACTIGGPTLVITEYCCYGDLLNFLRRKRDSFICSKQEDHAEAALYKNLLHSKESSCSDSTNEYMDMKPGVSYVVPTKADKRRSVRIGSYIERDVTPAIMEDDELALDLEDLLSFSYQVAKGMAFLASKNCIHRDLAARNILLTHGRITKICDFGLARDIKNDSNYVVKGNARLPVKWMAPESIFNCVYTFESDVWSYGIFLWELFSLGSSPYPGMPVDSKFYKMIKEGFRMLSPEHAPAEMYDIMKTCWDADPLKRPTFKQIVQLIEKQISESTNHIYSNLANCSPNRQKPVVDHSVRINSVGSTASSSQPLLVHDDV

SMILES: CC(Oc1ccc2ncc(CCC(N)=O)cc2c1)c1c(Cl)ccc(F)c1Cl (racemic)
IC50 [1]: > 50 µM | IC50 [2]: 50 µM | IC50 (MKN-45): 4.4 µM | IC50 [3]: 0.205 µM

SMILES: CC(Oc1ccc2ncccc2c1)c1c(Cl)ccc(F)c1Cl (racemic)
IC50 [1]: > 50 µM | IC50 [2]: 32 µM | IC50 [3]: 0.453 µM

SMILES: CNC(=O)/C=C/c1cnc2ccc(OC(C)c3c(Cl)ccc(F)c3Cl)cc2c1 (racemic)
IC50 [1]: > 50 µM | IC50 [2]: > 50 µM | IC50 (MKN-45): 0.24 µM

SMILES: CC(Oc1ccc2ncc(/C=C/C(=O)O)cc2c1)c1c(Cl)ccc(F)c1Cl (racemic)
IC50 [1]: > 50 µM | IC50 [2]: > 50 µM | IC50 (MKN-45): 10.2 µM | IC50 [3]: 0.094 µM

Further lines, with some results ahead:

IC50 [1]: 20 µM | IC50 [2]: > 50 µM | IC50 [3]: 1.2 µM
SMILES: C[C@H](Oc1ccc2ncccc2c1)c1c(Cl)ccc(F)c1Cl

IC50 (Aurora kinase A): > 50 µM | IC50 [4]: > 50 µM | IC50 (Ephrin type-A receptor 2): > 50 µM | IC50 [5]: > 50 µM | IC50 [6]: > 50 µM | IC50 [7]: > 50 µM | IC50 [8]: > 50 µM | IC50 [9]: 41 µM | IC50 [10]: 24 µM | IC50 [11]: > 50 µM | IC50 [12]: > 50 µM | IC50 [13]: 14 µM | IC50 [14]: > 50 µM | IC50 [15]: > 50 µM | IC50 [16]: > 50 µM | IC50 [17]: 3.6 µM | IC50 [1]: 22 µM | IC50 [18]: > 50 µM | IC50 [19]: > 50 µM | IC50 [2]: 23 µM | IC50 [3]: 0.13 µM | IC50 [20]: > 50 µM | IC50 [21]: > 50 µM | IC50 [22]: 46 µM
SMILES: C[C@@H](Oc1ccc2ncccc2c1)c1c(Cl)ccc(F)c1Cl

IC50 (Aurora kinase A): 6.4 µM | IC50 [4]: > 50 µM | IC50 (Ephrin type-A receptor 2): 4.4 µM | IC50 [5]: 18 µM | IC50 [6]: > 50 µM | IC50 [7]: 26 µM | IC50 [8]: > 50 µM | IC50 [9]: > 50 µM | IC50 [10]: 6.9 µM | IC50 [11]: 32 µM | IC50 [12]: 10 µM | IC50 [13]: 0.57 µM | IC50 [23]: > 50 µM | IC50 [14]: > 50 µM | IC50 [15]: > 50 µM | IC50 [16]: > 50 µM | IC50 [17]: 0.45 µM | IC50 [18]: > 50 µM | IC50 [19]: 28 µM | IC50 [2]: 11 µM | solubility [24]: < 0.013 mg/mL | IC50 (Insulin receptor): > 50 µM | IC50 [20]: > 50 µM | IC50 [21]: 14 µM | IC50 [22]: 32 µM
SMILES: C[C@@H](Oc1ccc2ncc(/C=C/C(N)=O)cc2c1)c1c(Cl)ccc(F)c1Cl

IC50 [1]: > 50 µM | IC50 [2]: 26 µM
SMILES: CC(Oc1ccc2ncc(/C=C/C(N)=O)cc2c1)c1c(Cl)ccc(F)c1Cl (racemic)
IC50 (MKN-45): 0.35 µM

IC50 [1]: 46 µM | IC50 [2]: 33 µM | IC50 [3]: 0.368 µM
SMILES: CC(Oc1ccc2ncc(/C=C/CN)cc2c1)c1c(Cl)ccc(F)c1Cl (racemic)
IC50 (MKN-45): 4.3 µM

IC50 [1]: > 50 µM | IC50 [2]: > 50 µM | IC50 [3]: 0.059 µM
SMILES: CC(Oc1ccc2ncc(/C=C/C(=O)N(C)C)cc2c1)c1c(Cl)ccc(F)c1Cl (racemic)
IC50 (MKN-45): 0.61 µM
